Screening data: PubChem, The Scripps Research Institute Molecular Screening Center
Most compounds without a hit are left out; they make up all but 1.2% or so of the library.
zfTRPN1 agonist – activates the zebrafish TRPN1 channel; HEK293 zebrafish TRPN1-YFP, Fluo-8 calcium fluorescence; 100% = response to 87 µM carbachol; activation, % at 3 µM; 0.18% of 220,000 active; AID 1424;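 active = activation above its plate's cutoff, the mean activation of test wells on that plate plus 3 SD, cut at about 19% in these data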;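 also: 0% = DMSO alone and 100% = 87 µM carbachol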
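Material – zebrafish TRPN1-YFP in HEK293 cells · Doses – 3 µM single point · Schedule – dye 1 h 37 °C plus 30 min RT · Signal – Fluo-8 calcium fluorescence, excitation 470-495 nm, emission 515-575 nm · Read-out – % activation versus carbachol response · Control set – carbachol high, DMSO low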
CHO-K1 Ca PAM – counter-screen for M1 PAMs: effect in parental CHO-K1 cells; ATP EC20, Fluo-8 calcium fluorescence; 0% at ATP EC20, 100% at ATP max; activation, % at 3 µM; 0.02% of 360,000 active;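 active = activation above the run cutoff, the mean activation of all test compounds plus 3 SD, cut at about 40% in these data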;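 also: peak over basal fluorescence ratio in a 140 s read after ATP addition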
CHO-K1 Ca antag – nonselective inhibitor or artifact in parental CHO-K1 cells; AID 602250; 0.6% of 360,000 active; inhibition, % at 3 µM; ATP-induced calcium, Fluo-8 fluorescence;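 active = inhibition above a per-plate cutoff, the plate's mean sample inhibition plus 3 SD, cut at about 24% in these data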;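 also: 0% = DMSO plus EC80 ATP and 100% = DMSO alone without ATP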
CHO-K1 Ca ag – nonselective activator or artifact in parental CHO-K1 cells. Fluo-8 calcium fluorescence; scaled to maximal ATP response, vehicle zero. activation, % at 3 µM. 0.48% of 360,000 active; in the data active = activation above about 15%;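 also: untransfected CHO-K1 host cells lacking M1 receptor as counterscreen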
TRPML3 ag – activates the human TRPML3 channel; Q8TDD5; HEK293 TRPML3-YFP, Fluo-8 calcium fluorescence; 100% = the carbachol control signal; activation, % at 3 µM; 0.29% of 220,000 active;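 active = activation above its plate's cutoff, the mean activation of the plate's test wells plus 3 SD, cut at about 12% in these data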;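 also: 0% = DMSO only wells and 100% = carbachol wells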
Target sequence (Q8TDD5 whole entry, looked up): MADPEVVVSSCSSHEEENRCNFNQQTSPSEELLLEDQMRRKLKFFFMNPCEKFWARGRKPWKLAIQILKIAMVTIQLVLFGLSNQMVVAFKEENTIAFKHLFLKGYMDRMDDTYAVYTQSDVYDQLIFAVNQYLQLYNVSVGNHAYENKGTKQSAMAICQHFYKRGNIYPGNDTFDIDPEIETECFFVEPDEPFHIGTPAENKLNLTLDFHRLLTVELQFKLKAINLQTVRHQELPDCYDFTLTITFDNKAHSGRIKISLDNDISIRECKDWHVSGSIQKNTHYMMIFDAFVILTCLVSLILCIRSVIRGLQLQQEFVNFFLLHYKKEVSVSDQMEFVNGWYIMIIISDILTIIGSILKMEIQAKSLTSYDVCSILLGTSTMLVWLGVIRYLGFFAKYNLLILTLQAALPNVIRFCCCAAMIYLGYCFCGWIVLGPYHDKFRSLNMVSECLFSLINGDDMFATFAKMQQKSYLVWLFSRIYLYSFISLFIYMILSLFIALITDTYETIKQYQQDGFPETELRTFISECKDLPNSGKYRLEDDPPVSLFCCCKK
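Material: HEK293 cells stably carrying human TRPML3-YFP; compound dosing: single dose, 3 µM final nominal compound, 0.3% DMSO final; incubation: 1-h 37 °C dye load, 5-s basal, 120-s post-compound reads; technique: Fluo-8 intracellular calcium fluorescence, excitation 470-495 nm, emission 515-575 nm; read-out basis: percent activation from peak-to-basal fluorescence ratio, scaled between DMSO and carbachol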
TRPN1 ag 2 – zebrafish TRPN1 agonism as TRPML3 agonist counter-screen; 10% of 310 active; shares compounds with TRPML3 ag; HEK293 zebrafish TRPN1-YFP, Fluo-8 calcium fluorescence; scaled: carbachol wells 100%, DMSO wells 0%; activation, % at 3 µM;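 active = mean activation over replicates above a set limit taken from the earlier TRPN1 channel primary screen, cut at about 19% in these data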;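 also: 100% = carbachol and 0% = 0.3% DMSO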
TRPML3 confirm – confirmation of human TRPML3 channel agonists. shares compounds with TRPML3 ag. HEK293 TRPML3-YFP, Fluo-8 calcium fluorescence; 100% set by carbachol, 0% by DMSO. activation, % at 3 µM. AID 1526. 80% of 310 active;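 active = activation above a set limit derived from the earlier primary screen, cut at about 12% in these data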
* hit, by the source's call; nt = no result given.

SMILES | zfTRPN1 agonist | CHO-K1 Ca PAM | CHO-K1 Ca antag | CHO-K1 Ca ag | TRPML3 ag | TRPN1 ag 2 | TRPML3 confirm
Cc1cc(NC(=O)COC(=O)C(Cc2ccccc2)NC(=O)c2ccco2)no1 (centres undefined) | 5 | 18 | -3 | 0 | 18* | 22* | 24*
O=C(Nc1ccncc1)Nc1ccc(F)c(Cl)c1 | 7 | 0 | 24* | 11 | 12* | 10 | 9
CCC(=O)NC(=S)NNC(=O)c1ccc(OC)cc1 | 0 | -3 | -12 | 0 | 0 | nt | nt
CCOc1ccc2c(c1)C(C)=CC(C)(C)N2S(=O)(=O)c1ccc(C)cc1 | -1 | -11 | 7 | 0 | 16* | -1 | 33*
Cc1ccc(N2CCN(S(=O)(=O)N3CCCCC3)CC2)c(C)c1 | 0 | nt | nt | nt | 37* | 4 | 132*
COc1ccc(NC(=O)COC(=O)c2cccc(S(=O)(=O)N(C)C)c2)cc1 | 0 | 9 | -6 | 1 | 1 | nt | nt
COc1ccc(S(=O)(=O)NC2CCCCC2)c(C)c1C | -2 | 1 | 2 | 0 | 14* | -1 | 15*
COc1ccccc1-c1csc(C(C)(O)c2ccccc2)n1 (centres undefined) | nt | 21 | -20 | 0 | nt | nt | nt
C[C@@H]1CN([C@@H](C)CO)C(=O)CCCn2nncc2CO[C@@H]1CN(C)C(=O)Nc1ccc(N2CCN(C)CC2)cc1 | nt | -4 | 6 | 0 | nt | nt | nt
O=S(=O)(Nc1ccccc1N1CCCCC1)c1ccc(F)cc1F | -3 | 26 | -13 | 0 | 16* | -3 | 11
N#CCSc1ccccc1NC(=O)COC(=O)C1CCN(C(=O)c2ccc(Cl)cc2)CC1 | nt | 18 | -12 | 0 | nt | nt | nt
O=C(NC(=S)NNC(=O)c1cccs1)c1ccccc1 | nt | -13 | 1 | 0 | nt | nt | nt
CCCCNC(=O)C1(C)CCCCN1C(=O)c1c(C)noc1C (centres undefined) | nt | 12 | -6 | 0 | nt | nt | nt
CCOC(=O)C(C)(C)N(Cc1cccc(C)c1)S(=O)(=O)c1cccc([N+](=O)[O-])c1 | -2 | -1 | -6 | 0 | 12* | -1 | 36*
CCOC(=O)C1CCN(C(=O)C(C)N(c2ccc(Oc3ccccc3)cc2)S(C)(=O)=O)CC1 (centres undefined) | 9 | -11 | 8 | 15 | 22* | 8 | 18*
COc1cccc(NC(=O)C2(C)CCN2C(=O)CC2CCCC2)c1 (centres undefined) | nt | -8 | -12 | 0 | nt | nt | nt
CC1CCCC(C)N1C(=C(Cl)Cl)C(=C1SCCS1)[N+](=O)[O-] (centres undefined) | 0 | 11 | -1 | -1 | 14* | 10 | 55*
CC(=O)/C(N=Nc1cccc(C(F)(F)F)c1)=C(\C)O | 0 | 14 | 4 | 2 | 0 | nt | nt
COc1ccc(N(C)S(=O)(=O)c2ccc(C)cc2)c([N+](=O)[O-])c1 | -2 | 16 | -8 | 0 | 35* | -1 | 42*
CN(Cc1cccs1)C(=O)CCc1c[nH]c2ccccc12 | 1 | 9 | -10 | 1 | 0 | nt | nt
COc1ccc(C(=O)NC(=S)NNC(=O)c2c(-c3ccccc3)noc2C)cc1OC | 19 | -6 | -7 | 15 | 19* | 18 | 24*
COc1ccc(-c2oc3c(c2C#CCCCCO)C(OCCO)CC3)cc1 (centres undefined) | nt | 3 | -7 | 1 | nt | nt | nt
CCCCN(C(=O)CSc1nnc(-c2ccc(OC)cc2)n1C(C)C)c1c(N)n(Cc2ccccc2)c(=O)[nH]c1=O | 1 | 9 | -4 | -1 | 0 | nt | nt
CC(C)N(C(=O)c1ccc2nc(-c3ccccc3)c(-c3ccccc3)nc2c1)C(C)C | -1 | -12 | 8 | -1 | 84* | -1 | 104*
Cc1cc(NC(=O)C2(C)CCN2C(C)C)c2ccccc2n1 (centres undefined) | nt | -3 | 9 | 0 | nt | nt | nt
SMILES | zfTRPN1 agonist | CHO-K1 Ca PAM | CHO-K1 Ca antag | CHO-K1 Ca ag | TRPML3 ag | TRPN1 ag 2 | TRPML3 confirm
O=S(=O)(c1ccc2nc(N3CCN(c4ccc(F)cc4)CC3)ccc2c1)N1CCCCC1 | nt | 11 | 4 | 5 | nt | nt | nt
Cc1cc(C)nc(/N=C(\N)Nc2ccc(-c3ccccc3)cc2)n1 | 16 | -16 | 10 | 27* | 15* | 21* | 11
C=CCN1C=CC(=C/C=C(/C#N)C(=O)OCC)C=C1 | 16 | -7 | 4 | 9 | 12* | 18 | 14*
COc1ccc(Cl)cc1C(=O)CSc1nnnn1C1CCCC1 | -1 | 19 | -11 | -1 | 74* | -1 | 51*
Cc1ccc(S(=O)(=O)N2CCC(=O)N(C(COCc3ccc(C(F)(F)F)cc3)C(C)C)CC2)cc1 (centres undefined) | 1 | 5 | -11 | 3 | 55* | 0 | 77*
N#Cc1cccc(NC(=O)c2cc(C3CCCCN3C(=O)c3ccccn3)on2)c1 (centres undefined) | nt | 9 | -4 | 2 | nt | nt | nt
CN(CCOc1ccc(Cl)cc1)c1ccc(S(=O)(=O)N2CCCCC2)cn1 | 1 | 14 | -5 | 1 | 45* | 0 | 47*
CN(C)c1ncc(S(=O)(=O)c2ccccc2)c(-c2ccc(Cl)cc2Cl)n1 | 0 | 21 | -14 | 0 | 58* | -1 | 82*
COc1ccc(C(=O)CSc2nnn(-c3cccc(NC(C)=O)c3)n2)cc1 | 7 | 18 | -6 | 5 | 12* | 12 | 21*
CCN(CC)C(=O)c1cccc(-c2csc(C(O)c3ccc(F)c(F)c3)n2)c1 (centres undefined) | nt | -15 | 12 | 3 | nt | nt | nt
Cc1ccccc1OCc1nc2ccccc2n1C | nt | 20 | -13 | 0 | nt | nt | nt
Cc1ccc(S(=O)(=O)NCCC(=O)O)cc1 | 0 | 12 | 4 | 1 | 1 | nt | nt
C[N+](C)(C)C/C=C1/COCO1 | 8 | 19 | -7 | 0 | 52* | 14 | 40*
CC12CCC(C(=O)N(CSC(=S)N/N=C\c3ccccc3O)C1=O)C2(C)C (centres undefined) | 0 | 6 | -7 | 0 | 67* | 2 | 2
